Activity calls are given as the source filed them. The rule behind the calls is not given here.
Experiments:
[1] = Displacement of [3H]-YM-09151-2 from cloned dopamine D4.2 receptor (unknown origin) expressed in Sf9 cells after 60 mins; design: species or system Homo sapiens
In short: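 Sf9 membranes with cloned D4.2 receptor incubated with 0.2 nM [3H]YM-09151-2 for 60 min at 27 °C in 50 mM Tris-HCl pH 7.4, 5 mM MgCl2, 5 mM EDTA, 5 mM KCl, 1.5 mM CaCl2. Clozapine defined nonspecific binding. Filtered on glass-fiber filters presoaked in 0.3% PEI.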

[2] = Ratio of drug level from brain to plasma in Sprague-Dawley rat at 10 mg/kg, iv measured at 2 hrs; format: ADME, organism-based; design: dose 10 mg/kg, route intravenous; conditions: read-out: BPR
In short: (§1)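 Rats fasted 12 h, then dosed orally by gavage or by bolus tail-vein injection at 2 ml/kg. Compound given as a 5 mg/ml solution in N-methyl-2-pyrrolidone/Tween 80/water (1:2:7). Samples taken at various times (n = 5) and stored at −70 °C. Plasma deproteinized with acetonitrile containing carbamazepine internal standard, then quantified by LC-MS/MS.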

Mus musculus [3] = test: Antiobesity activity in B6.V/J ob/ob mouse assessed as change in brain weight at 25 mg/kg, po bid measured after 14 days (reference value: 0.340 +/- 0.017 g); format: functional
Mus musculus [4] = test: Antiobesity activity in B6.V/J ob/ob mouse assessed as inhibition of body weight gain at 25 mg/kg, po bid measured after 14 days relative to vehicle-treated control; format: functional; conditions: 336 h
Mus musculus [5] = test: Antiobesity activity in B6.V/J ob/ob mouse assessed as change in spleen weight at 50 mg/kg, po bid measured after 14 days (reference value: 0.097 +/- 0.052 g); format: functional
Mus musculus [6] = test: Antiobesity activity in B6.V/J ob/ob mouse assessed as change in heart weight at 50 mg/kg, po bid measured after 14 days (reference value: 0.150 +/- 0.003 g); format: functional
Mus musculus [7] = test: Antiobesity activity in B6.V/J ob/ob mouse assessed as reduction of food intake at 25 mg/kg, po qd measured after 14 days; format: functional, organism-based; design: dose 25 mg/kg
In short: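 Male ob/ob mice (B6.V-Lep^ob/J) received oral doses once daily for 14 days, with vehicle control. Food intake and body weight gain were followed.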

Mus musculus [8] = test: Antiobesity activity in B6.V/J ob/ob mouse assessed as change in heart weight at 5 mg/kg, po bid measured after 14 days (reference value: 0.150 +/- 0.003 g); format: functional
[9] = Oral bioavailability in Sprague-Dawley rat at 10 mg/kg; format: ADME, organism-based; conditions: in vivo; in short: as §1
Mus musculus [10] = test: Antiobesity activity in C57BL/6 mouse assessed as inhibition of body weight gain at 50 mg/kg, ip measured after 2 to 12 hrs relative to vehicle-treated control; format: functional; conditions: C57BL/6, ip, route intraperitoneal
[11] = Plasma concentration in Sprague-Dawley rat at 10 mg/kg, po measured at 2 hrs; format: ADME, organism-based; design: dose 10 mg/kg, route oral; in short: as §1
[12] = biological target: T1, 5-hydroxytryptamine receptor 2C (Homo sapiens, UniProt P28335); test: Displacement of [3H]-mesulergine from human recombinant 5HT-2C receptor expressed in CHOK1 cell membranes after 30 mins; design: species or system CHO-K1
T1 sequence (P28335 whole entry): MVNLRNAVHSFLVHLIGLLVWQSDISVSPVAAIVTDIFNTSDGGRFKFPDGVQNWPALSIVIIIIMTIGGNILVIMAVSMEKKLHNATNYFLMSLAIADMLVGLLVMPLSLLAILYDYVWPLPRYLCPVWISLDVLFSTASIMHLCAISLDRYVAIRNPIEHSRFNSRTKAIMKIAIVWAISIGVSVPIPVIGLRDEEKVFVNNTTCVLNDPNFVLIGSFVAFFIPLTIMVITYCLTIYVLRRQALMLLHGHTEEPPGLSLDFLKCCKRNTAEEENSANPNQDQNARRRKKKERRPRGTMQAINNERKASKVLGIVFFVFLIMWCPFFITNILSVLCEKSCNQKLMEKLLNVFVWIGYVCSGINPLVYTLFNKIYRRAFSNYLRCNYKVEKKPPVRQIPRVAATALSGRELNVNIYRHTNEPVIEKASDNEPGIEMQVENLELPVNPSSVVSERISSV
In short: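 Frozen CHO-K1 membranes expressing recombinant human 5-HT2C incubated with 1 nM [3H]mesulergine in 50 mM Tris-HCl pH 7.4 containing 0.1% ascorbic acid and pargyline. Mianserin defined nonspecific binding.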

Mus musculus [13] = test: Antiobesity activity in B6.V/J ob/ob mouse assessed as inhibition of food intake at 25 mg/kg, ip measured up to 2 hrs relative to vehicle-treated control; format: functional; conditions: route intraperitoneal
In short: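 Male mice were acclimated 1 week at 23 ± 3 °C and 50 ± 20% humidity, then fasted 24 h. They were dosed once intraperitoneally with vehicle or compound: 50 mg/kg in C57BL/6, or 12.5, 25 or 50 mg/kg in B6.V-Lep^ob/J. Food intake was measured at 2, 6 and 12 h versus vehicle control.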

[14] = Apparent volume of distribution at steady state in Sprague-Dawley rat at 10 mg/kg, iv; format: ADME, organism-based; design: dose 10 mg/kg, route intravenous; conditions: in vivo, read-out: Vdss(app); in short: as §1
[15] = biological target: 5-hydroxytryptamine receptor 6 (Homo sapiens, UniProt P50406); test: Displacement of [3H]-LSD from human recombinant 5HT-6 receptor expressed in CHOK1 cell membranes after 60 mins; design: species or system CHO-K1
In short: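 CHO-K1 membranes expressing human 5-HT6 incubated with 1 nM [3H]LSD for 60 min at 27 °C in 50 mM Tris-HCl pH 7.4 containing 4 mM CaCl2 and 0.1% ascorbic acid. Terminated by filtration on glass-fiber filters presoaked in 0.5% PEI. Methiothepin defined nonspecific binding.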

D(3) dopamine receptor = D(3) dopamine receptor (Homo sapiens, UniProt P35462); test: Displacement of [3H]-methylspiperone from dopamine D3 receptor (unknown origin) after 30 mins
In short: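 Receptor membranes incubated at 27 °C, 60 min for D2L and 30 min for D3, with [3H]methylspiperone (0.2 nM for D2L, 0.25 nM for D3) and test compound at a range of concentrations. Buffer was 50 mM Tris-HCl pH 7.4, 10 mM MgCl2, 1 mM EDTA, 120 mM NaCl. Nonspecific binding defined with haloperidol (D2) or GR103691 (D3). IC50 obtained by nonlinear regression.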

[16] = AUC (0 to infinity) in Sprague-Dawley rat at 10 mg/kg, iv; format: ADME, organism-based; design: time infinity, dose 10 mg/kg, route intravenous; conditions: plasma
[17] = Drug excretion in Sprague-Dawley rat at 10 mg/kg, iv; format: ADME, organism-based; design: dose 10 mg/kg, route intravenous; conditions: in vivo, read-out: Ae; in short: as §1
Mus musculus [18] = test: Antiobesity activity in C57BL/6 mouse assessed as inhibition of body weight gain at 50 mg/kg, po qd measured after 14 days relative to vehicle-treated control; format: functional; conditions: C57BL/6, 336 h
[19] = Plasma concentration in Sprague-Dawley rat at 10 mg/kg, iv measured at 8 hrs; format: ADME, organism-based; design: dose 10 mg/kg, route intravenous; in short: as §1
Mus musculus [20] = test: Antiobesity activity in B6.V/J ob/ob mouse assessed as change in spleen weight at 5 mg/kg, po bid measured after 14 days (reference value: 0.097 +/- 0.052 g); format: functional
Mus musculus [21] = test: Antiobesity activity in B6.V/J ob/ob mouse assessed as reduction of body weight gain at 50 mg/kg, po bid measured after 14 days; format: functional, organism-based; design: dose 50 mg/kg

Chain of 5-hydroxytryptamine receptor 6 (P50406 whole entry): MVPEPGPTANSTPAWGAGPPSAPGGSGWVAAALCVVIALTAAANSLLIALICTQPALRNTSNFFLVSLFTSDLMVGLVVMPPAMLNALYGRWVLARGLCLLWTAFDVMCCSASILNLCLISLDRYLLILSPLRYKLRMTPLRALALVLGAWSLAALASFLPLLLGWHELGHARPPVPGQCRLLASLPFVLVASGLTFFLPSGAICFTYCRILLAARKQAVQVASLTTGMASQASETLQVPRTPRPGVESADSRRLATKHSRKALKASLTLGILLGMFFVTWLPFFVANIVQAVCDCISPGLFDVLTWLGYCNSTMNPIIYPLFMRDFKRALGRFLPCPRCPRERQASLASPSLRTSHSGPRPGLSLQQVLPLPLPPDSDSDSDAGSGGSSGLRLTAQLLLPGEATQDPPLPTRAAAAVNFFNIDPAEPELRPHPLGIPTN
Chain of D(3) dopamine receptor (P35462 whole entry): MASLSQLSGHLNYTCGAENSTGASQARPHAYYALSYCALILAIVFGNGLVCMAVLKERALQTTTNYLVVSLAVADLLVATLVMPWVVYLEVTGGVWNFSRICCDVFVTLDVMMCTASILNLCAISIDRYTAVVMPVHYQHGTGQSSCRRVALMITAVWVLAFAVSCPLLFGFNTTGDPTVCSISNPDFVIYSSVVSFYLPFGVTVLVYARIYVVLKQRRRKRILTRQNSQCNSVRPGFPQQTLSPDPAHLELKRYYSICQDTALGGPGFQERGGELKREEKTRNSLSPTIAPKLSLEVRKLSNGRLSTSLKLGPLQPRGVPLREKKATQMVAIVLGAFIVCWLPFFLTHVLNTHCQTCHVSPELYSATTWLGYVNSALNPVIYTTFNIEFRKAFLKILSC

Q: Which IC50 [1] does the source give for `Cl.Clc1cccc(Nc2nc(Cc3ccccc3)nc3c2CCNCC3)c1` here?
A: The IC50 was 0.9 µM.

Q: What about the Kp at 2 h [2] of the same molecule?
A: Its Kp at 2 h is 9.33.

Q: And the Activity (Mus musculus [3])?
A: Its Activity is 0.369 g.

Q: And the inhibition in vivo at 25 mg/kg (Mus musculus [4])?
A: Its inhibition in vivo at 25 mg/kg is 32.7%.

Q: And the Activity (Mus musculus [5])?
A: Its Activity is 0.075 g.

Q: What about the Activity (Mus musculus [6]) of the same molecule?
A: The Activity was 0.17 g.

Q: What about the Activity (Mus musculus [7]) of the same molecule?
A: Its Activity is “inactive”.

Q: And the Activity (Mus musculus [8])?
A: Its Activity is 0.163 g.

Q: And the bioavailability [9]?
A: The bioavailability was 55.1%.

Q: What about the inhibition in vivo at 50 mg/kg (Mus musculus [10]) of the same molecule?
A: Its inhibition in vivo at 50 mg/kg is 84.8%.

Q: And the concentration at 2 h [11]?
A: The concentration at 2 h was 50 ng/mL.

Q: And the IC50 [12]?
A: The IC50 was 0.0023 µM.

Q: And the inhibition in vivo at 25 mg/kg (Mus musculus [13])?
A: The inhibition in vivo at 25 mg/kg was 99.8%.

Q: What about the Vd [14] of the same molecule?
A: The Vd was 17 L/kg.

Q: And the IC50 [15]?
A: Its IC50 is 0.0218 µM.

Q: What about the IC50 (D(3) dopamine receptor) of the same molecule?
A: Its IC50 is 0.807 µM.

Q: What about the AUC(0-inf) [16] of the same molecule?
A: The AUC(0-inf) was 1910 ng·h/mL.

Q: What about the dose excreted [17] of the same molecule?
A: The dose excreted was 0.03%.

Q: What about the inhibition in vivo at 50 mg/kg (Mus musculus [18]) of the same molecule?
A: Its inhibition in vivo at 50 mg/kg is 18.8%.

Q: What about the concentration at 8 h [19] of the same molecule?
A: Its concentration at 8 h is 60 ng/mL.

Q: And the Activity (Mus musculus [20])?
A: The Activity was 0.057 g.

Q: What about the Activity (Mus musculus [21]) of the same molecule?
A: Its Activity is “Active”.
